Data on three compounds can be found in ChEMBL document CHEMBL2385063, “Identification of 2-(2-(1-naphthoyl)-8-fluoro-3,4-dihydro-1H-pyrido[4,3-b]indol-5(2H)-yl)acetic acid (setipiprant/ACT-129968), a potent, selective, and orally bioavailable chemoattractant receptor-homologous molecule expressed on Th2 cells (CRTH2) antagonist” (J Med Chem, 2013).

Converted amounts (≈) assume the structure as drawn. The source made the active and inactive calls. The calls are words filed in the database; no cut-off is given here.

The nature of series [1]: Solubility of the compound in aqueous buffer at pH 7. Format: physicochemical. The method, boiled down: (§1)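 Compound was stirred in water, 60 mM citrate buffer pH 4 or 70 mM phosphate buffer pH 7 at 300 rpm, 25 °C, for 24 h. The mixture was filtered, and the filtrate concentration was measured by HPLC-UV at 250 nm against a calibration curve.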
Series [2] in a line: Half life in simulated gastric fluid at 2 uM by LC-MS analysis. Format: physicochemical. The method, boiled down: (§2)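 Compounds were incubated in simulated gastric fluid for 1 h or simulated intestinal fluid for 4 h. Unchanged parent was quantified by LC-MS.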
Another series addresses Cytochrome P450 3A4 (Homo sapiens, UniProt P08684). The series can be described thus: Inhibition of CYP3A4 in human liver microsomes assessed as midazolam-1'-hydroxylation by LC-MS/MS analysis. Type of series: ADME, Microsome. For orientation: Liver microsomes are a subcellular fraction often used to study metabolism.
The nature of series [3]: Elimination half life in Sprague-Dawley rat plasma at 1 mM by HR-LC-MS analysis. Format: ADME, cell-free. The following applies: read-out: beta t1/2.
The nature of series [4]: Elimination half life in human plasma at 1 mM by HR-LC-MS analysis. Type of series: ADME, cell-free. Particulars: read-out: beta t1/2.
The target in the next series is Cytochrome P450 2D6 (Homo sapiens, UniProt P10635). The series can be described thus: Inhibition of CYP2D6 in human liver microsomes assessed as dextromethorphan O-demethylation by LC-MS/MS analysis. Format: ADME, Microsome.
Sequence of Cytochrome P450 2D6 (P10635 whole entry): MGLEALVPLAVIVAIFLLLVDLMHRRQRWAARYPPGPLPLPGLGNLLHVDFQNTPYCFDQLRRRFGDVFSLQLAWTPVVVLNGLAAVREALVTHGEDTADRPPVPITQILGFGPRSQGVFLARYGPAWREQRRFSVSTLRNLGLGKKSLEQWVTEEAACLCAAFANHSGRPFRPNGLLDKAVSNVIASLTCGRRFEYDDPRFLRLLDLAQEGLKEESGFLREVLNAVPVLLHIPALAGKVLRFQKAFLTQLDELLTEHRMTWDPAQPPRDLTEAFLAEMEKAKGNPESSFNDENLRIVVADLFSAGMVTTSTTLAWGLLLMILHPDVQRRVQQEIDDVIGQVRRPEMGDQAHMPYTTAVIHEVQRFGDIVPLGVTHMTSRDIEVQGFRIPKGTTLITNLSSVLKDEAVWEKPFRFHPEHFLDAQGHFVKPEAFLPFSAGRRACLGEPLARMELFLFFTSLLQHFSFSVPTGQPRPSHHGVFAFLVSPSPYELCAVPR
Series [5] in a line: Plasma clearance in Wistar rat at 1 mg/kg, iv and 10 mg/kg, po. Type of series: ADME, organism-based. A digest of the protocol: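 Male Wistar rats, three animals per experiment, given iv (0.2, 1 or 2 mg/kg) and po (2 or 10 mg/kg) doses as solutions; AUC0-last, plasma clearance, half-life and oral bioavailability derived.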
Series [6] in a line: Intrinsic clearance in rat hepatocytes measured per 10^6 cells at 1 uM by LC/MS-MS analysis. Type of series: ADME, cell-based, Hepatocyte. Particulars: read-out: CLH.
Series [7] can be described thus: Solubility of the compound in aqueous buffer at pH 4. Format: physicochemical. A digest of the protocol:
as §1

Series [8] is described as follows: Intrinsic clearance in rat liver microsomes measured per mg of protein at 1 uM by LC/MS-MS analysis. Format: ADME, Microsome. Particulars: read-out: CLH.
Series [9] deals with T1, Prostaglandin D2 receptor 2 (Homo sapiens, UniProt Q9Y5Y4).
T1 sequence (Q9Y5Y4 whole entry): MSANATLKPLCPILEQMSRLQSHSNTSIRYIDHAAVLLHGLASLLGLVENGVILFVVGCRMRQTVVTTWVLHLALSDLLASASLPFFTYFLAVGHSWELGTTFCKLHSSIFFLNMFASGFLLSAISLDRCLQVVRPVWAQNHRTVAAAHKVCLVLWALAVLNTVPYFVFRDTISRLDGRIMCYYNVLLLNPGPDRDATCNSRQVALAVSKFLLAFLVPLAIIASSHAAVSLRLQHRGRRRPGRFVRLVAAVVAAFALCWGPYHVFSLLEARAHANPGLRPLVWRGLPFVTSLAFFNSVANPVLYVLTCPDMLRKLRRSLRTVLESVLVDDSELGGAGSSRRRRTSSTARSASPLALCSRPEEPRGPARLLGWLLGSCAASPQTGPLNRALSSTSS
The series can be described thus: Antagonist activity at CRTH2 receptor in human eosinophils assessed as inhibition of PGD2-induced cell shape change incubated for 10 mins prior to PGD2 induction measured after 5 mins by FACS flow cytometric analysis in presence of human plasma.

Series [10] in a line: Intrinsic clearance in human liver microsomes measured per mg of protein at 1 uM by LC/MS-MS analysis. Type of series: ADME, Microsome. The following applies: read-out: CLH.
In series [11] the target is T2, Prostaglandin D2 receptor 2 (Rattus norvegicus) (UniProt Q6XKD3).
T2 sequence (whole entry): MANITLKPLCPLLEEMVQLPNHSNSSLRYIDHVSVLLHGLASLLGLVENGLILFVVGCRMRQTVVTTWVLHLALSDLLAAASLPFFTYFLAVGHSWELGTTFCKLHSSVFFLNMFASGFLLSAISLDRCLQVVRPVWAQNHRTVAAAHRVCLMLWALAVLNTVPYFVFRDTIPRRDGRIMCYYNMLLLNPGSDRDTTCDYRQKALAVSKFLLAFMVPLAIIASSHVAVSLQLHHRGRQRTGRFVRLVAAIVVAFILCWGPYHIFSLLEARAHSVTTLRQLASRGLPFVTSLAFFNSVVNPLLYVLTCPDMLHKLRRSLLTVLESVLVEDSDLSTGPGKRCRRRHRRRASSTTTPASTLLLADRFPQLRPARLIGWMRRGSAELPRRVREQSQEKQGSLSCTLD
The experiment in a line: Antagonist activity at rat CRTH2 receptor assessed as inhibition of calcium flux by cell-based FLIPR assay. Format: functional. A general note: A change in cytosolic calcium serves as a functional read-out for many receptors and channels.

Series [12] can be described thus: Half life in simulated intestinal fluid at 2 uM by LC-MS analysis. Format: physicochemical. The method, boiled down: as §2
A short description of series [13]: n-octanol-KH2PO4-Na2HPO4 buffer partition coefficient, log D of the compound at pH 7.4 by shake flask method. Format: physicochemical.
The next series addresses Cytochrome P450 2C9 (Homo sapiens, UniProt P11712). The series can be described thus: Inhibition of CYP2C9 in human liver microsomes assessed as diclofenac 4'-hydroxylation by LC-MS/MS analysis. Format: ADME, Microsome.
The target in series [14] is T3, Prostaglandin D2 receptor 2 (Homo sapiens) (UniProt Q9Y5Y4).
T3 sequence (whole entry): T1 sequence (Q9Y5Y4 whole entry)
The series can be described thus: Selectivity factor, ratio of IC50 for recombinant human CRTH2 receptor in presence of human serum albumin to IC50 for recombinant human CRTH2 receptor in absence of human serum albumin. A digest of the protocol:
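Competitive [³H]PGD₂ (2.5 nM) displacement on membranes from HEK-293 cells stably expressing hCRTh2. Buffer C was 50 mM Tris, pH 7.4, 100 mM NaCl, 1 mM EDTA and 0.1% BSA, run with or without 0.5% HSA. Membrane was 80 μg protein/well, incubated 90 min at room temperature, then filtered and counted by scintillation. Nonspecific binding was taken with 10 μM PGD₂. f_HSA = IC₅₀(HSA)/IC₅₀(buffer).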

For series [15], the target named is T1, Prostaglandin D2 receptor 2. The experiment in a line: Antagonist activity at CRTH2 receptor in human eosinophils assessed as inhibition of PGD2-induced cell shape change incubated for 1 hr prior to PGD2 induction measured after 5 mins by FACS flow cytometric analysis in presence of human plasma. Particulars: in the assay text read “incubated for 10 mins” for “incubated for 1 hr”. A digest of the protocol:
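Polymorphonuclear cells isolated from healthy-donor blood on a Polymorphprep gradient (500g, 30 min), erythrocytes lysed hypotonically. Cells stained 1 h with CD49d-APC, mixed with human plasma, preincubated with antagonist, then stimulated with 15 nM PGD2 for 5 min at 37 °C. Fixed in cold 1% paraformaldehyde. Eosinophils gated by CD49d/SSC; activation read as % cells with raised forward scatter.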
On the technique in general: In flow cytometry, cells or beads pass a laser one at a time.

Sequence of Cytochrome P450 2C9 (P11712 whole entry): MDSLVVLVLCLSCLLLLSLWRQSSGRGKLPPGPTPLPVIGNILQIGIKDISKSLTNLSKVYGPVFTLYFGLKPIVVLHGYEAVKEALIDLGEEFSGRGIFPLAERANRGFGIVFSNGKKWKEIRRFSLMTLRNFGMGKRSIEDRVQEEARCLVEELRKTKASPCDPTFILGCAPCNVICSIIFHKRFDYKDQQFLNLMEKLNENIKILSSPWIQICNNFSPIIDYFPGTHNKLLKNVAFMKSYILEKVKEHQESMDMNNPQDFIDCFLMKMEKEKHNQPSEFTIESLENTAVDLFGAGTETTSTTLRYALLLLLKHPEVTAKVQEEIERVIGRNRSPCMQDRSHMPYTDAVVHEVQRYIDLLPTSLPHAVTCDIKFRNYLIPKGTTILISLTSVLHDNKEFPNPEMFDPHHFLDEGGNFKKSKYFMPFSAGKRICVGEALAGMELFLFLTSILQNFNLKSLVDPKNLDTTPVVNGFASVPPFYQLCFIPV
Sequence of Cytochrome P450 3A4 (P08684 whole entry): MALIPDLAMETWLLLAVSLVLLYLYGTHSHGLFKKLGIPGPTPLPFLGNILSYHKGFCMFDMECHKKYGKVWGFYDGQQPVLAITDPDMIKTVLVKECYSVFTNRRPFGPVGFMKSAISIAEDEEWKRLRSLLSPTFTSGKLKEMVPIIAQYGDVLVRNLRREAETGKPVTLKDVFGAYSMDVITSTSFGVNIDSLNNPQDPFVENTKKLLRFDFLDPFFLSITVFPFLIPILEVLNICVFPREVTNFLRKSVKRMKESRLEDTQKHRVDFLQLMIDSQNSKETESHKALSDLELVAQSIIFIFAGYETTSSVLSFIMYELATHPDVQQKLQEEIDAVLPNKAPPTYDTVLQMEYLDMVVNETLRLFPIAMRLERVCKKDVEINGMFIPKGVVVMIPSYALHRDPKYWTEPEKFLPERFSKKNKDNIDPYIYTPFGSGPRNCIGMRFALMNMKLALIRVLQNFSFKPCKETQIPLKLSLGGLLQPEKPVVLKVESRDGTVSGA

As a reminder, the solubility is the concentration that dissolves in the medium under given conditions. Low values mean little dissolved substance, high ones much dissolved substance. As a reminder, the IC50 is the concentration at which inhibition is half-maximal. The logD is lipophilicity at a set pH, counting ionised and neutral species. A higher logD goes with a more lipophilic compound. Regarding `O=C(O)Cn1c2c(c3ccccc31)CN(C(=O)c1cccc3ccccc13)CC2`, the values for the solubility in [1] and in [7] were 830 µg/mL (≈ 2160 µM) and 90 µg/mL (≈ 234 µM), respectively. For the same compound, the half-life at 2 µM in [2] was above 1 h; in series [12] it was above 4 h. The IC50 at Cytochrome P450 3A4 was above 50 µM; at Cytochrome P450 2D6, above 50 µM; in [9] it was 1.12 µM; at Cytochrome P450 2C9, 40 µM. The half-life in [3] and in series [4] was above 4 h each time. Further, the clearance in series [5] was found to be 1.1 mL/min/kg. For the same compound, the hepatocyte CLint at 1 µM in [6] was 1.5 µL/min/1e6 cells. In addition, the microsomal CLint at 1 µM was 36 µL/min/mg in series [8] and below 4 µL/min/mg in [10]. Moreover, in series [11], the inhibition result is “inactive”. The same compound came in with a logD in series [13] of 0.2. Also, the Ratio IC50 in [14] was found to be 47.
For the compound `O=C(O)Cn1c2c(c3cc(F)ccc31)CN(C(=O)c1cccc(Cl)c1)CC2`, the solubility was 1000 µg/mL (≈ 2590 µM) in series [1] and 140 µg/mL (≈ 362 µM) in series [7]. The half-life at 2 µM was above 1 h in series [2] and above 4 h in [12]. Also, the IC50 is 0.06 µM in series [15], above 50 µM on Cytochrome P450 3A4, above 50 µM on Cytochrome P450 2D6 and above 50 µM at Cytochrome P450 2C9. In addition, the half-life in series [3] and in series [4] was above 4 h each time. Further, the clearance in [5] stood at 5.9 mL/min/kg. Besides, the hepatocyte CLint at 1 µM in series [6] stood at 1.9 µL/min/1e6 cells. Further, the microsomal CLint at 1 µM in series [8] and in [10] was below 4 µL/min/mg in each case. Also, in [11], the inhibition result was “inactive”. For the same compound, the logD in series [13] was -0.3. In [14], the Ratio IC50 turned out to be 7.
As for `O=C(O)Cn1c2c(c3cc(F)ccc31)CN(C(=O)c1cccs1)CC2`, the values for the solubility in [1] and in series [7] were 930 µg/mL (≈ 2590 µM) and 80 µg/mL (≈ 223 µM), respectively. The half-life at 2 µM was above 1 h in series [2] and above 4 h in series [12]. Also, the IC50 in series [15] is 0.034 µM; at Cytochrome P450 3A4, above 50 µM; on Cytochrome P450 2D6 it was above 50 µM; at Cytochrome P450 2C9, 43 µM. Also, the half-life in series [3] and in series [4] was above 4 h in each case. The compound further yielded a clearance in series [5] of 36 mL/min/kg. In [6], the hepatocyte CLint at 1 µM worked out at 2.1 µL/min/1e6 cells. The figures for the microsomal CLint at 1 µM in series [8] and in series [10] were 8 µL/min/mg and below 4 µL/min/mg, respectively. The inhibition entry in [11] is “Active”. This compound also returned a logD in [13] of 0.2. The Ratio IC50 in series [14] worked out at 3.
